{"source": "paper PMC7366207", "about": "(Journal of Antimicrobial Chemotherapy, 2020)", "key": {"[1]": {"assay_type": "in vivo, human", "settings": "oral 30 mg/day, steady state"}, "UGT1A1": {"system": "UGT1A1", "settings": "cited from earlier work"}, "[2]": {"system": "uridine 5′-diphospho-glucuronosyltransferase (UGT)", "settings": "cited from earlier work"}, "[3]": {"assay": "Last oral lead-in cabotegravir trough", "assay_type": "in vivo, human", "settings": "for Low-versus-normal fold-change between mean cabotegravir trough concentrations: last oral trough on Day 1 (oral 30 mg); for Mean cabotegravir trough concentration: last oral trough on Day 1", "procedure,_shortened": "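Human PK in LATTE-2 (4-weekly arm): daily oral 30 mg plus abacavir/lamivudine for 20 weeks. Day 1 trough taken 20–28 h after the last home oral dose. Plasma drug measured by validated LC-MS (LLOQ 25 ng/mL). Predicted UGT1A1 activity: normal with no *6/*28/*37 (*36 counted as wild type), reduced with one copy, low with two. Fold-change taken as the ratio of mean troughs.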"}, "[4]": {"settings": "cited from earlier work"}, "[5]": {"assay_type": "in vivo, human", "settings": "LATTE", "procedure,_shortened": "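LATTE participants received oral drug 10, 30 or 60 mg once daily with two nucleoside analogues for 24 weeks, then with rilpivirine 25 mg daily to Week 72. Maximum on-treatment change from baseline in serum ALT and total bilirubin, regardless of dose, measured centrally as multiples of ULN. Linear regression on predicted UGT1A1/UGT1A9 activity, with covariates kept if P<0.05.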"}, "UGT1A9": {"system": "UGT1A9", "settings": "cited from earlier work"}, "[6]": {"settings": "oral dolutegravir 50 mg/day; same allele and activity definitions; cited from earlier work"}, "cytochrome P450 3A4": {"system": "cytochrome P450 3A4", "settings": "cited from earlier work"}, "[7]": {"settings": "fast versus normal predicted UGT1A9 activity"}, "[8]": {"settings": "low versus normal predicted UGT1A1 activity"}, "[9]": {"settings": "oral 10, 30 and 60 mg, fast versus normal predicted UGT1A9 activity"}, "[10]": {"settings": "oral 10, 30 and 60 mg, low versus normal predicted UGT1A1 activity"}}, "data": [{"smiles": "C[C@H]1CO[C@@H]2Cn3cc(C(=O)NCc4ccc(F)cc4F)c(=O)c(O)c3C(=O)N12", "note": "[cabotegravir]", "values": [{"measurement": "Association of predicted UGT1A9 activity with exposure measures", "setting": "[1]", "value": "not significantly associated"}, {"measurement": "Elevation in oral AUCtau associated with low predicted UGT1A1 activity", "setting": "[1]", "value": 41, "unit": "%"}, {"measurement": "Elevation in oral Cmax associated with low predicted UGT1A1 activity", "setting": "[1]", "value": 28, "unit": "%"}, {"measurement": "AUCtau, fold-change in exposure (fast versus normal)", "setting": "[1]; [7]", "value": 1.04, "unit": "fold"}, {"measurement": "Cmax, fold-change in exposure (fast versus normal)", "setting": "[1]; [7]", "value": 1.03, "unit": "fold"}, {"measurement": "Ctau, fold-change in exposure (fast versus normal)", "setting": "[1]; [7]", "value": 0.98, "unit": "fold"}, {"measurement": "AUCtau, fold-change in exposure (low versus normal)", "setting": "[1]; [8]", "value": 1.41, "unit": "fold"}, {"measurement": "Cmax, fold-change in exposure (low versus normal)", "setting": "[1]; [8]", "value": 1.28, "unit": "fold"}, {"measurement": "Ctau, fold-change in exposure (low versus normal)", "setting": "[1]; [8]", "value": 1.50, "unit": "fold"}, {"measurement": "Effect on UGT1A1 expression or activity", "setting": "UGT1A1", "value": "does not functionally affect UGT1A1 expression or activity"}, {"measurement": "Metabolism by UGT1A1", "setting": "UGT1A1", "value": "primarily metabolized by UGT1A1"}, {"measurement": "Inhibition or induction of UGT", "setting": "[2]", "value": "not an inhibitor or inducer"}, {"measurement": "Low-versus-normal fold-change between mean cabotegravir trough concentrations", "setting": "[3]; 4 weekly group", "value": 1.57, "unit": "fold"}, {"measurement": "Mean cabotegravir trough concentration", "setting": "[3]; 4 weekly group, low predicted UGT1A1 activity", "value": 6.11, "unit": "µg/mL"}, {"measurement": "Mean cabotegravir trough concentration", "setting": "[3]; 4 weekly group, normal predicted UGT1A1 activity", "value": 3.88, "unit": "µg/mL"}, {"measurement": "Low-versus-normal fold-change between mean cabotegravir trough concentrations", "setting": "[3]; 8 weekly arm", "value": 1.19, "unit": "fold"}, {"measurement": "Mean cabotegravir trough concentration", "setting": "[3]; 8 weekly arm, low predicted UGT1A1 activity", "value": 5.10, "unit": "µg/mL"}, {"measurement": "Mean cabotegravir trough concentration", "setting": "[3]; 8 weekly arm, normal predicted UGT1A1 activity", "value": 4.28, "unit": "µg/mL"}, {"measurement": "Aqueous solubility", "setting": "[4]", "value": "low aqueous solubility"}, {"measurement": "ALT change from BL, fold-change (fast versus normal)", "setting": "[5]; [9]", "value": 1.68, "unit": "fold"}, {"measurement": "Tbili change from BL, fold-change (fast versus normal)", "setting": "[5]; [9]", "value": 0.69, "unit": "fold"}, {"measurement": "ALT maximum change from baseline, fold-change (low versus normal)", "setting": "[5]; [10]", "value": 0.68, "unit": "fold"}, {"measurement": "Tbili maximum change from baseline, fold-change (low versus normal)", "setting": "[5]; [10]", "value": 2.45, "unit": "fold"}, {"measurement": "Association of predicted UGT1A1 activity with maximum change in ALT", "setting": "[5]; oral any dose", "value": "no significant association"}, {"measurement": "Participants with maximum on-treatment ALT elevation ≥3× ULN", "setting": "[5]; among the 5 participants with Tbili increases of 1.5× ULN or greater", "value": "none"}, {"measurement": "Metabolism by UGT1A9", "setting": "UGT1A9", "value": "minor contribution by UGT1A9"}]}, {"smiles": "C[C@@H]1CCO[C@H]2Cn3cc(C(=O)NCc4ccc(F)cc4F)c(=O)c(O)c3C(=O)N12", "note": "[dolutegravir]", "values": [{"measurement": "Increase in AUCtau associated with low UGT1A1 activity", "setting": "[6]", "value": 46, "unit": "%"}, {"measurement": "Increase in Cmax associated with low UGT1A1 activity", "setting": "[6]", "value": 32, "unit": "%"}, {"measurement": "Contribution of cytochrome P450 3A4 to metabolism", "setting": "cytochrome P450 3A4", "value": "~30", "unit": "%"}]}]}
